The text below walks through data of ChEMBL document CHEMBL3997810, “A Novel Potent Anticancer Compound Optimized from a Natural Oridonin Scaffold Induces Apoptosis and Cell Cycle Arrest through the Mitochondrial Pathway” (J Med Chem, 2017).

For one series, the system named is H22. The experiment in a line: Antitumor activity against […] cells xenografted in ICR mouse assessed as tumor growth inhibition at 20 mg/kg/day, iv for 3 weeks. In kind it is functional, organism-based. A digest of the protocol:
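Male ICR mice (5 weeks old) inoculated subcutaneously in the right flank with 1 × 10^6 H22 cells. After 7 d, randomized into groups of eight or six. Dosed iv 20 mg/kg daily in 10% DMF/2% poloxamer/88% saline. Cyclophosphamide 20 mg/kg iv as positive control; saline as negative control. Body weight and tumour volume (L × W²/2) every 2 days; inhibition calculated from final tumour weights.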
(In general: Xenograft models place foreign cells or tissue in a host animal.)

For series [1], the system named is MCF7. The series can be described thus: Cell cycle arrest in human MCF7 cells assessed as accumulation at G2/M phase at 0.25 uM after 48 hrs by propidium iodide staining based flow cytometry (reference value: 13.05%). It counts as functional. A digest of the protocol:
(§1)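 MCF-7 cells, 5 × 10^4 per well, seeded overnight, then exposed to 0.125–1 μM compound, or DMSO, for 48 h. Ethanol-fixed (70%, −20 °C, 12 h) and stained with PI/RNase at 37 °C for 30 min. Phase distribution determined by flow cytometry.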
In general terms: A flow cytometer gives signals particle by particle.

Series [2] can be described thus: Selectivity ratio of IC50 for human KB/CP4 cells to IC50 for human KB-3-1 cells.
Series [3] can be described thus: Antiproliferative activity against human NCI-H460/MX20 cells after 48 hrs by MTT assay. In kind it is functional, cell-based. As to conditions: NCI-H460/MX20, 48 h. Put shortly: (§2)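 Colorimetric MTT assay. KB-3-1, NCI-H460 and Bel-7404 cells were seeded at 4000 cells/well; resistant KB/CP4, NCI-H460/MX20 and Bel-7404/CP20 were seeded at 7000 cells/well. Cells were pre-incubated 24 h at 37 °C, 5% CO2, then exposed to a compound concentration series for 48 h with DMSO ≤0.25%. Absorbance read at 570 nm. Quadruplicate wells, three repeats; means ± SD.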
(Tetrazolium dyes change colour on reduction, which living cells bring about.)

The subject of series [4] is MCF7. The experiment in a line: Cell cycle arrest in human MCF7 cells assessed as accumulation at G2/M phase at 0.5 uM after 48 hrs by propidium iodide staining based flow cytometry (reference value: 13.05%). In kind it is functional. A digest of the protocol:
as §1

Series [5] concerns MCF7. The series can be described thus: Induction of apoptosis in human MCF7 cells assessed as early apoptotic cells at 0.5 uM after 24 hrs by Annexin-V FITC/propidium iodide staining based flow cytometry (reference value: 2.65%). It counts as functional.
The subject of series [6] is Bel-7402. The series can be described thus: Cell cycle arrest in human Bel7402 cells assessed as accumulation at G2/M phase at 1 uM after 48 hrs by propidium iodide staining based flow cytometry (reference value: 56.61%). In kind it is functional.
A further series has as its system Mus musculus. The experiment in a line: Cardiotoxicity in Balb/c nude mouse xenografted with human MCF7 cells assessed as morphological changes in heart at 20 mg/kg/day, iv for 4 weeks by hematoxylin and eosin staining based microscopic method. In kind it is toxicity, organism-based. As to conditions: in vivo, 672 h. A digest of the protocol:
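Male BALB/c nude mice (6 weeks old) carrying subcutaneous MCF-7 xenografts (1 × 10^6 cells). Dosed iv 20 mg/kg daily for 28 days in 10% DMF/2% poloxamer/88% saline; six mice per group. Organs then fixed in 4% paraformaldehyde, paraffin-embedded, cut at 5 μm, stained with Harris hematoxylin and eosin-phloxine, and examined by light microscopy.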

Series [7] concerns MCF7. The series can be described thus: Induction of mitochondrial membrane potential depolarization in human MCF7 cells after 36 hrs by JC1 staining based fluorescence microscopic method. In kind it is functional, cell-based. Put shortly:
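MCF-7 cells were treated with 0, 0.25, 0.5 or 1 μM for 36 h and loaded with 10 μg/mL JC-1 for 30 min at 37 °C, then washed in PBS. Monomers were read at ex 490/em 535 nm and aggregates at ex 525/em 600 nm, by plate reader or fluorescence microscopy. The red/green ratio came from 10,000 cells per group, in triplicate, mean ± SD.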

Series [8] concerns MCF7. The series can be described thus: Induction of apoptosis in human MCF7 cells assessed as early apoptotic cells at 0.125 uM after 24 hrs by Annexin-V FITC/propidium iodide staining based flow cytometry (reference value: 2.65%). It counts as functional.
In series [9] the test system is MCF7. The series can be described thus: Cell cycle arrest in human MCF7 cells assessed as accumulation at G2/M phase at 1 uM after 48 hrs by propidium iodide staining based flow cytometry (reference value: 13.05%). It counts as functional. Put shortly: as §1
The subject of series [10] is MCF7. The experiment in a line: Cell cycle arrest in human MCF7 cells assessed as accumulation at S phase at 0.125 uM after 48 hrs by propidium iodide staining based flow cytometry (reference value: 37.18%). In kind it is functional. Put shortly: as §1
For series [11], the system named is MCF7. The experiment in a line: Induction of apoptosis in human MCF7 cells assessed as decrease in pro-caspase-3 to caspase-3 protein expression ratio after 48 hrs by Western blot method. It counts as functional, cell-based. Put shortly:
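MCF-7 cells exposed to 0–1 μM compound for 48 h, then lysed on ice. Lysate (20 μg protein) run on 8–12% SDS-PAGE and transferred to PVDF. Probed overnight at 4 °C with primary antibodies, then fluorescent secondaries. Band densities normalized to β-actin. Mean ± SD of three independent experiments.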

The test system of another series is KB 3-1. The series can be described thus: Antiproliferative activity against human KB-3-1 cells after 48 hrs by MTT assay. As to conditions: KB 3-1, 48 h. It counts as functional, cell-based. Put shortly:
as §2

Series [12] has as its system MCF7. The series can be described thus: Cell cycle arrest in human MCF7 cells assessed as accumulation at G1 phase at 0.25 uM after 48 hrs by propidium iodide staining based flow cytometry (reference value: 49.77%). In kind it is functional. Put shortly: as §1
Series [13] concerns MCF7. The experiment in a line: Induction of apoptosis in human MCF7 cells assessed as live cells at 1 uM after 24 hrs by Annexin-V FITC/propidium iodide staining based flow cytometry (reference value: 97%). In kind it is functional.
Series [14] deals with MCF7. The experiment in a line: Cell cycle arrest in human MCF7 cells assessed as accumulation at S phase at 0.25 uM after 48 hrs by propidium iodide staining based flow cytometry (reference value: 37.18%). In kind it is functional. A digest of the protocol: as §1
The test system of series [15] is MCF7. The series can be described thus: Induction of apoptosis in human MCF7 cells assessed as necrotic cells at 1 uM after 24 hrs by Annexin-V FITC/propidium iodide staining based flow cytometry (reference value: 0.102%). In kind it is functional.
The subject of series [16] is Bel-7402. The series can be described thus: Cell cycle arrest in human Bel7402 cells assessed as accumulation at G2/M phase at 4 uM after 48 hrs by propidium iodide staining based flow cytometry (reference value: 56.61%). In kind it is functional.
Series [17] concerns Bel-7402. The experiment in a line: Antiproliferative activity against human Bel7402 cells after 72 hrs by MTT assay. In kind it is functional, cell-based. As to conditions: Bel-7402, 72 h. Put shortly: (§3)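 MGC-803 and MCF-7 cells grown in DMEM (MCF-7 with 1× NEAA); Bel-7402 and K562 grown in RPMI 1640; all media with 10% FBS. Cells seeded at 3500/well, pre-incubated 24 h, then exposed to compounds in fresh medium (DMSO ≤0.25%) for 72 h at 37 °C. MTT read-out at 570 nm. Quadruplicate wells, repeated three times; means ± SD (n = 3).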

Series [18] relates to MCF7. The experiment in a line: Cell cycle arrest in human MCF7 cells assessed as accumulation at G2/M phase at 0.125 uM after 48 hrs by propidium iodide staining based flow cytometry (reference value: 13.05%). It counts as functional. A digest of the protocol: as §1
Series [19] deals with MCF7. The experiment in a line: Antiproliferative activity against human MCF7 cells after 72 hrs by MTT assay. It counts as functional, cell-based. As to conditions: MCF7, 72 h. A digest of the protocol: as §3
For series [20], the system named is MCF7. The series can be described thus: Induction of apoptosis in human MCF7 cells assessed as late apoptotic cells at 0.125 uM after 24 hrs by Annexin-V FITC/propidium iodide staining based flow cytometry (reference value: 0.255%). In kind it is functional.

Active and inactive are the calls of the source. No cut-off for these calls is given here.

One may read the IC50 as the concentration that gives 50% inhibition. Low readings indicate inhibition by little substance, high ones a need for much substance. For the compound `C=C1C(=O)[C@]23[C@H](OC(=O)/C=C/c4ccccc4)[C@H]1CC[C@H]2[C@]12C=CCC(C)(C)[C@H]1[C@H](O)[C@]3(O)OC2`, the TGI result in the series on H22 is “Active”. Besides, the Activity in the series on MCF7 [1] was 16.73%; with MCF7 [4], 24.23%; in the series on MCF7 [5], 13.3%; in the series on Bel-7402 [6], 59.37%; in the series with Mus musculus, “Non-Toxic”; with MCF7 [7], “Dose-dependent effect”. The Activity with MCF7 [8] is 4.64%; in the series on MCF7 [9], 34.23%; in the series with MCF7 [10] it was 33.93%; in the series with MCF7 [11], “Dose-dependent effect”; with MCF7 [12] it was 49.37%; in the series with MCF7 [13], 31.2%. Besides, the Activity is given as 33.9% with MCF7 [14]; 1.14% in the series with MCF7 [15]; 63.11% in the series on Bel-7402 [16]; 16.83% with MCF7 [18]; 9.32% in the series with MCF7 [20]. Further, the “Ratio IC50” value in series [2] was <1. The IC50 in series [3] was found to be 13.6 µM; in the series on KB 3-1, 5.7 µM; in the series on Bel-7402 [17], 1.03 µM; in the series with MCF7 [19], 0.08 µM.
